Rows were chosen to be rich in hits. Some 4.7% of all compounds tested hit in one or more screens of this group.
MC4R ag barr: human MC4R agonism via beta-arrestin | U2OS MC4R beta-arrestin complementation, luminescence; percent of melanotan II response, DMSO zero | activation, % at 8.9 µM | 360,000 tested, 0.98% active | AID 540308;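 active = activation above a per-plate cutoff, the mean activation of sample wells on that plate plus 3 SD, cut at about 8% in these data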
Target sequence (P32245 whole entry, looked up): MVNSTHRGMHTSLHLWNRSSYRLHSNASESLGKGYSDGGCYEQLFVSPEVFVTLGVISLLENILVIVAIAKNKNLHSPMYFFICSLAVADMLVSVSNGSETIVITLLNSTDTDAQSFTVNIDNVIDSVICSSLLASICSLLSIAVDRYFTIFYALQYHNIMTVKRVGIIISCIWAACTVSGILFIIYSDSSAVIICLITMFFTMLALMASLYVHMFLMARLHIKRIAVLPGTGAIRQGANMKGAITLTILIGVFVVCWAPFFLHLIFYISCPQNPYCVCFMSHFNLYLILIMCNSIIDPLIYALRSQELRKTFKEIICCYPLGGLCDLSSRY
HTR2A ag: activates the mouse 5-HT2A serotonin receptor; P35363; CHO-K1 mHTR2A beta-arrestin complementation, luminescence; percent of 30 µM serotonin response; activation, % at 7.6 µM; 360,000 tested, 0.66% active;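 active = activation above a run cutoff, the mean activation of all tested compounds plus 3 SD, cut at about 14% in these data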;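 also: 0% = plate median of compound wells and 100% = 30 µM serotonin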
AHR act: human AHR activation; P35869; AHR-responsive luciferase reporter cells, luminescence; activation, % at 5 µM; 320,000 tested, 2.5% active; AID 2796; in the data active = activation above about 47%;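 also: 0% = vehicle wells and 100% = reference agonist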
MC4R antag cAMP: blocks human MC4R cAMP signaling; P32245; MC4R-expressing cells, MTII-stimulated cAMP, LANCE TR-FRET; 360,000 tested, 0.48% active; AID 540295; inhibition, % at 6.5 µM;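 active = inhibition above its plate's cutoff, the mean of tested wells on that plate plus 3 SD, cut at about 29% in these data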;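 also: 0% = Melanotan II alone and 100% = Melanotan II plus saturating MCL0020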
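System – human MC4R-expressing U2OS cells · Also added – Melanotan II · Dosing – one concentration, 6.5 µM nominal · Timing – 30-min compound, 1-h challenge, 1-h detection, room temperature · Measured by – Eu-cAMP/anti-cAMP TR-FRET, emission 671 nm · Replicates – singlicate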
FXN GAA850 act: activators of GAA850 frataxin (FXN) promoter; HEK293 lucGAA850 FXN promoter luciferase reporter, 24 h; percent of 10 µM SAHA response; activation, % at 6 µM; 360,000 tested, 0.56% active;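 active = activation above the average of all compounds screened plus 3 SD, cutoff fixed separately per campaign, cut at about 7.5% in these data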;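 also: 0% = DMSO wells and 100% = 10 µM SAHA wells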
OPRM1 ag: OPRM1 agonism in mouse HTR2A counterscreen; shares compounds with HTR2A ag; U2OS OPRM1 beta-arrestin PathHunter, luminescence; DMSO 0%, DAMGO 9.3 µM 100%; activation, % at 9.3 µM; 2,300 tested, 5.3% active;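 active = mean activation above the mean of DMSO-only wells plus 3 SD, cut at about 0.5% in these data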
m5-HT2A ag conf: mouse HTR2A agonism confirmed; CHO-K1 PathHunter beta-arrestin recruitment, luminescence; DMSO 0%, 30 µM serotonin 100%; 2,300 tested, 19% active; activation, % at 7.6 µM; AID 624381; shares compounds with HTR2A ag;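 active = mean activation across triplicates above the hit threshold derived in the original primary screen, cut at about 15% in these data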
Active calls of the source: *; · = no result given.

SMILES | MC4R ag barr | HTR2A ag | AHR act | MC4R antag cAMP | FXN GAA850 act | OPRM1 ag | m5-HT2A ag conf
CCNc1nc(NC(C)C)nc(ON=C(C)C)n1 | · | · | -1.5 | · | · | · | ·
Cc1ncc(CO)c(/C=N/NC(=S)Nc2ccc(Cl)c(Cl)c2)c1O | 0.6 | -5.8 | 25.4 | 17.4 | 0.4 | · | ·
Cc1cc(Cl)nc(-n2nc(C)cc2C)n1 | -0.3 | 15.7* | 1.3 | 10.1 | 0.5 | -0.7 | -3.4
COc1c(C=O)c2c(c(OC)c1OC)-c1ccc(OC)c(=O)cc1C(NC(C)=O)CC2 (stereo not drawn) | -2.0 | 1.5 | · | -20.3 | -1.1 | · | ·
COc1ccc(-c2n[nH]c(C)c2-c2ccc(Cl)cc2)c(O)c1OC | 6.5 | 22.0* | 7.4 | 6.3 | -6.8 | 0.4 | 6.6
O=C(COc1ccc(Br)cc1)NC(=S)Nc1ccccc1N1CCOCC1 | 1.5 | -4.0 | 6.3 | 4.5 | -2.5 | · | ·
CCNC(=O)N(C)C[C@H]1N[C@@](C)(C(=O)OC)[C@H]2C(=O)N(Cc3ccccc3)C(=O)[C@@H]12 | 0.4 | 2.9 | -1.8 | 3.6 | -1.4 | · | ·
CC1(C(=O)NS(=O)(=O)c2ccc(Br)cc2)CCN1C(=O)C1(c2ccccc2)CC1 (stereo not drawn) | 1.8 | 4.3 | · | -1.3 | -1.2 | · | ·
Nc1ccc(-c2cc(-c3cccc(N)c3)nc(-c3ccccc3)n2)cc1 | 0.1 | 14.8* | 33.4 | 4.4 | 1.3 | -0.3 | 11.0
CCCC(=O)Nc1c(-c2ccccc2)c(=O)c(C)nn1-c1ccc(Cl)cc1 | -3.6 | 15.3* | -0.7 | -7.7 | 0.6 | -0.7 | -3.2
CCN(C(=O)CSc1n[nH]c(N)n1)C1CCCCC1 | 1.6 | 16.8* | -1.3 | 6.8 | -1.4 | -0.7 | -4.7
C[C@@H](O)C#Cc1ccc2c(c1)O[C@H](CN(C)C(=O)Nc1ccccc1)[C@@H](C)CN([C@@H](C)CO)S2(=O)=O | -0.8 | 14.7* | · | 3.8 | -0.7 | -0.2 | 8.4
O=C(COc1ccccc1)NC1CCSC1=O (stereo not drawn) | 1.3 | 20.9* | -0.3 | 1.3 | 1.6 | -0.6 | -2.6
O=C(CSc1nc2ccccc2c(=O)n1CCCN1CCOCC1)Nc1ccc(Br)cc1 | 0.2 | -6.8 | 4.8 | 3.6 | -2.5 | · | ·
CCOc1ccc(OCCCC(=O)NCCc2ccc(OC)cc2)cc1 | -2.0 | 2.5 | 2.0 | 1.5 | -0.7 | · | ·
CC(=O)NCc1ccc2[nH]c(C)cc2c1 | -0.9 | 17.0* | -1.0 | 3.3 | 1.0 | -0.7 | -0.1
Cc1csc(=O)n1CC(=O)OCC(=O)NNC(=O)c1ccc([N+](=O)[O-])cc1 | 1.9 | 14.8* | -1.1 | 0.5 | 2.3 | -0.1 | 1.1
C[C@H](NC(=O)[C@@H]1CSC2c3ccccc3C(=O)N21)C(=O)NCc1c(F)cccc1Cl (stereo partly drawn) | -1.0 | 16.6* | 5.5 | 22.6 | -0.4 | -0.5 | -4.4
Cc1ccc(NC(=O)C(C)OC(=O)c2ccc(NC(=O)CC#N)cc2)cc1S(=O)(=O)N1CCOCC1 (stereo not drawn) | -4.5 | -0.6 | 1.1 | 2.0 | 0.0 | · | ·
Cc1ccc(SCC(=O)NC(=O)NC(C)C)c(C)c1 | -0.1 | 15.8* | 3.8 | 12.6 | 1.1 | 0.2 | 4.9
COc1ccc(C(=O)OCc2ccc(C)cc2)cc1S(=O)(=O)N1CCOCC1 | -2.4 | 18.3* | -0.3 | 7.3 | 0.9 | -0.3 | -2.9
CN(C)C(=O)c1cccc(-c2cnc3c(NC=O)cc(-c4cc(F)c(F)c(F)c4)cn23)c1 | 3.6 | -1.0 | · | -6.7 | 0.7 | · | ·
CCCc1nc2c(c(=O)c3ccccc3n2C)c(=O)n1-c1ccc(F)cc1 | 0.8 | 3.1 | 10.6 | 10.0 | -3.1 | · | ·
O=C(CSc1nc2c(cnn2-c2ccc(F)cc2)c(=O)[nH]1)N1CCCCC1 | 0.5 | 15.2* | 7.2 | 13.8 | 2.2 | -0.6 | -3.0
COc1ccc(C2=CC(c3sccc3C)n3nnnc3N2)cc1 (stereo not drawn) | -0.2 | 15.0* | 40.6 | 1.6 | 3.1 | 0.1 | 2.1

Compound activity deposited in PubChem BioAssay by The Scripps Research Institute Molecular Screening Center.
